In the library only some 2.3% were active in any assay of this set; here they are far more common.
TRPC4 block: inhibitors of mouse TRPC4 channel; Q9QUQ5; HEK293 TRPC4beta/mu-opioid, DAMGO-evoked Fluo4 calcium flux; hits give low values; B-score at 10 µM; 300,000 compounds, 0.39% hits; AID 2247;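 active = B-score over 3 SD under the library average, no early fluorescence shift, positive overall ratio signal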
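material = TRPC4beta/mu-opioid receptor HEK293 cell line | probe or stimulus = sequential submaximal and maximal DAMGO stimulation | compound dosing = one concentration per compound | measured by = Fluo4 Ca2+ flux fluorescence | evaluation = integrated fluorescence ratio relative to baseline, converted to per-well B score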
TRPC6 activator: mouse TRPC6 channel activation; B-score at 10 µM; 310,000 compounds, 0.13% hits; HEK293-TRPC6 membrane potential dye fluorescence; hits give high values; Q61143;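 active = B-score of the integrated fluorescence ratio above library mean plus 3 SD, and starting fluorescence ratio within library mean plus 5 SD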;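 also: higher score means more depolarization so channel activation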
Target sequence (Q61143 whole entry, looked up): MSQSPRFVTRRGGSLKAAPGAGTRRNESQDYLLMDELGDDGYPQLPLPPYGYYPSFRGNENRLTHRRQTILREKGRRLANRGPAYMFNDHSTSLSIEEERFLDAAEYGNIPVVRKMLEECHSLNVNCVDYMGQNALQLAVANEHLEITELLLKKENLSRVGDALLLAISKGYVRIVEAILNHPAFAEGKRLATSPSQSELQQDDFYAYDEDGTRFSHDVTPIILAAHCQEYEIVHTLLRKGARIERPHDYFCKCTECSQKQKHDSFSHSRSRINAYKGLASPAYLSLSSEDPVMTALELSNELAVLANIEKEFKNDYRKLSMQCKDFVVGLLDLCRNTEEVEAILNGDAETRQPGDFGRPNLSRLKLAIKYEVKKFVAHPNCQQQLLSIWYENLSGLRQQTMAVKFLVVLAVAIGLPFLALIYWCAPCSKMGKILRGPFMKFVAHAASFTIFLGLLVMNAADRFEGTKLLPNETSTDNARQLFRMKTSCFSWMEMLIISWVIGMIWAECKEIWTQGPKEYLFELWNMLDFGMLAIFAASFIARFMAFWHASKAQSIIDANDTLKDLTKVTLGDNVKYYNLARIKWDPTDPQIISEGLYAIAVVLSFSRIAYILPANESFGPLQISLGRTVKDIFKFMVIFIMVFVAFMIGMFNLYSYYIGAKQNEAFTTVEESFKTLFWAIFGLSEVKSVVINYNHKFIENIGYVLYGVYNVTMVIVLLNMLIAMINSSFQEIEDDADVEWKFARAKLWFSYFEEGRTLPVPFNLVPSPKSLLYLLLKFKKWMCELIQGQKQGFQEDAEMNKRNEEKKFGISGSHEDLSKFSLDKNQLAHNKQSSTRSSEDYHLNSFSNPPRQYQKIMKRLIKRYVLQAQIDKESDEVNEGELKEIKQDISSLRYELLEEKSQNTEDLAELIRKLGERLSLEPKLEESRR
TRPC4 PAM: TRPC4 (mouse) allosteric potentiation. B-score at 10 µM. 310,000 compounds, 0.42% hits. HEK293 TRPC4beta/mu-opioid, DAMGO EC20, Fluo-4 Ca2+ flux; hits give high values;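 active = B-score of calcium response area above 5 SD of library B-scores, with initial fluorescence ratio within 5 SD of library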;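 also: B-score of integrated fluorescence ratio over time as area under calcium response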
TRPC6 inh: mouse TRPC6 channel inhibition; Q61143; HEK293-TRPC6, membrane potential dye, ACh-evoked depolarization; hits give low values; B-score at 10 µM; 310,000 compounds, 1.1% hits;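 active = B-score under library mean minus 3 SD, initial fluorescence not abnormally high, positive integrated signal ratio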;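 also: B-score derived from integrated fluorescence ratio over the kinetic read; more negative B-score means stronger inhibition of depolarization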
TRPC4 act: opens the mouse TRPC4 cation channel | Q9QUQ5 | HEK293 TRPC4beta/mu-opioid, Fluo4 calcium fluorescence; hits give high values | B-score at 10 µM | 310,000 compounds, 0.49% hits;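 active = B-score above 5 SD of library B-scores, and initial fluorescence ratio not above library mean plus 5 SD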;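 also: positive B-score marks a calcium rise read as TRPC4 activation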
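Assay system: HEK293 cells stably co-expressing mouse TRPC4beta and mu-opioid receptor / Timing: Fluo4 dye loading 45 min at room temperature, 110 s recording / Signal: Fluo4 calcium-sensitive dye fluorescence, kinetic, 1 Hz baseline / Read-out: integrated baseline-normalised fluorescence ratio, converted to per-well B score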
TRPC4 spec 2: second check of whether TRPC6 inhibitors also affect mouse TRPC4; shares compounds with TRPC6 inh; HEK293 TRPC4/MOR, membrane potential dye fluorescence; channel activated by saturating DAMGO dose; inhibition, % at 10 µM; 920 compounds, 42% hits; AID 2776;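 active = compounds whose fluorescence signal differed from control wells by over 3 SD, either direction, in both duplicate plates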
TRPC4 spec: selectivity of TRPC6 inhibitors: effect on mouse TRPC4. shares compounds with TRPC6 inh. HEK293 TRPC4/mu-opioid, membrane potential fluorescence. activity change, negative = inhibition, % at 10 µM. 920 compounds, 61% hits;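 active = rise or fall in signal beyond 3 SD of buffer-only wells in both replicate plates, either sign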;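 also: integrated kinetic ratio of fluorescence range over baseline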
HEK293 MPD ctr 2-1: second counter-screen for TRPC6 inhibitors: parental HEK293 cells; shares compounds with TRPC6 inh; parental HEK293 membrane potential dye fluorescence; maximal acetylcholine challenge after compound addition; signal change vs control, % at 10 µM; 920 compounds, 31% hits; AID 2779;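 active = membrane potential signal moving either way by over 3 SD of the maximum-effect control, in both duplicate plates, meaning non-specific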
HEK293 MPD ctr-1: checks TRPC6 inhibitor effects in parental HEK293 cells. shares compounds with TRPC6 inh. parental HEK293 membrane potential dye fluorescence. membrane potential signal change, % at 10 µM. 920 compounds, 60% hits. AID 2780;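 active = membrane potential signal shifting up or down by more than 3 SD of buffer-only wells, on both duplicate plates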
HEK293 MPD ctr-2: counter-screen for TRPC6 modulators: effect in parental HEK293 cells; shares compounds with TRPC6 inh; membrane potential dye fluorescence; membrane potential signal change, % at 10 µM; 2,400 compounds, 51% hits; AID 488924;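 active = membrane potential signal moves up or down beyond 5 SD from buffer-only wells, on both duplicate plates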
HEK293 MPD ctr 2-2: parental HEK293 nonspecific activity of TRPC6 modulators, second screen | inhibition, % at 10 µM | AID 488926 | membrane potential dye fluorescence; after compound, maximal acetylcholine stimulation | 2,400 compounds, 14% hits | shares compounds with TRPC6 inh;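 active = membrane potential signal drops by more than 5 SD from the mean control signal, in both duplicate plates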;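 also: plate controls were acetylcholine ECmax control wells for no effect and buffer only wells for full effect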
TRPC4/MOR mod: selectivity of TRPC6 modulators against mouse TRPC4 | shares compounds with TRPC6 inh | 2,400 compounds, 69% hits | percent change from control (negative = decrease, positive = increase), % at 10 µM | HEK293 TRPC4/mu-opioid, membrane potential fluorescence;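 active = membrane potential signal moved up or down beyond 5 SD of buffer control wells, in both duplicate plates, actives on both sides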;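 also: plate controls were assay buffer wells for no effect and DAMGO maximal-effect wells for full effect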
TRPC4 ctr inh 2: second check of whether TRPC6 modulators also affect mouse TRPC4; shares compounds with TRPC6 inh; HEK293 TRPC4/mu-opioid, membrane potential dye fluorescence; stimulated with maximal-effect DAMGO; inhibition, % at 10 µM; 2,400 compounds, 55% hits; AID 488928;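 active = drop in membrane potential signal beyond 5 SD of the control wells in both duplicate plates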;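 also: TRPC4 counter screen for TRPC6 hits run under conditions tuned for TRPC6 not TRPC4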
TRPC6 inh conf: confirmation of mouse TRPC6 inhibitors; AID 488960; HEK293-TRPC6, membrane potential dye, ACh-evoked depolarization; shares compounds with TRPC6 inh; 3,300 compounds, 43% hits; inhibition, % at 10 µM;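 active = fluorescence ratio falls more than 5 SD below the full-stimulation control mean, in both duplicate runs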;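 also: integrated fluorescence ratio of peak minus minimum over baseline after agonist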
TRPC6 act conf: confirmation of mouse TRPC6 activators. activation, % at 10 µM. 2,800 compounds, 11% hits. HEK293-TRPC6 membrane potential dye fluorescence, FDSS. AID 488961. shares compounds with TRPC6 inh;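 active = ratio signal rise beyond 5 SD above unstimulated control wells' mean, seen in both duplicate runs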;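 also: plate controls were buffer EC0 wells for no effect and acetylcholine ECmax response for full effect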
Numbers without * were called inactive; i = inactive; . = no result shown.

SMILES	TRPC4 block	TRPC6 activator	TRPC4 PAM	TRPC6 inh	TRPC4 act	HEK293 MPD ctr-2	HEK293 MPD ctr 2-2	TRPC4/MOR mod	TRPC4 ctr inh 2	TRPC6 inh conf	TRPC6 act conf	others
Cc1cc(C)c2nc(N3CCC(C(=O)NCCCN4CCCCC4)CC3)sc2c1	i	i	i	-8.8*	i	.	.	.	.	52%*	i	TRPC4 spec 2=74%*;TRPC4 spec=2.6%*;HEK293 MPD ctr 2-1=i;HEK293 MPD ctr-1=2.9%*
O=Cc1coc2ccc3ccccc3c2c1=O	i	i	i	i	i	.	.	.	.	.	.
C/C(=N\NC(=O)CCn1nnc2ccccc21)c1ccco1	i	i	i	i	i	.	.	.	.	.	.
Cc1c(C)n(Cc2ccccc2)c2ncnc(NCCN(C)C)c12	i	i	i	-7.1*	i	.	.	.	.	i	i	TRPC4 spec 2=i;TRPC4 spec=-17%*;HEK293 MPD ctr 2-1=i;HEK293 MPD ctr-1=-277%*
CC(=O)c1ccc(OCCCN2CCCCC2)cc1	i	i	i	-5.1*	i	i	i	i	i	i	i
COc1ccc(CN(CC(O)COc2cccc3[nH]cc(C)c23)C(C)(C)C)cc1 (centres undefined)	i	i	i	i	i	.	.	.	.	.	.
Cc1cc(N2CCN(S(=O)(=O)c3ccc(Cl)c(Cl)c3)CC2)c2ccccc2n1	i	i	i	i	i	.	.	.	.	.	.
COc1ccc(C2NC(=O)NC(O)(C(F)(F)F)C2C(=O)c2ccccc2)cc1OC (centres undefined)	i	i	i	i	i	.	.	.	.	.	.
CCCn1c(NCc2c[nH]c3ccccc23)nc2ccccc21	i	i	i	-8.5*	i	.	.	.	.	i	i	TRPC4 spec 2=25%*;TRPC4 spec=-16%*;HEK293 MPD ctr 2-1=i;HEK293 MPD ctr-1=-209%*
Cc1cc(=O)n2c3ccccc3n(CC(O)CN3CCCCC3)c2c1C#N (centres undefined)	i	i	i	-8.3*	i	.	.	.	.	63%*	i	TRPC4 spec 2=50%*;TRPC4 spec=-21%*;HEK293 MPD ctr 2-1=i;HEK293 MPD ctr-1=-365%*
O/C(=C\c1nc2ccccc2nc1/C=C(\O)c1ccccc1)c1ccccc1	i	13*	i	i	i	268%*	i	i	i	i	i
Cc1ccc(-c2nc3c(c(=O)c4ccccc4n3C)c(=O)n2-c2ccc(F)cc2)cc1	i	i	i	i	i	.	.	.	.	.	.
Cc1ccc(C(C(=O)NCC2CCCO2)N(C(=O)c2snc(C(N)=O)c2N)c2ccccc2F)o1 (centres undefined)	i	i	i	i	i	.	.	.	.	.	.
COc1ccccc1C(=O)OC1CCCN(C)C1 (centres undefined)	i	i	10*	i	i	.	.	.	.	.	.
O=C(c1ccccc1-n1cccn1)N1CCc2c([nH]c3ccccc23)C1c1ccccn1 (centres undefined)	i	i	i	i	i	.	.	.	.	.	.
COc1ccc(-n2cc(CNCCCn3ccnc3)c(-c3cccc(F)c3)n2)cc1	i	i	i	-6*	i	i	i	-8.5%*	74%*	42%*	i
CCN(CC)CCOC(=O)C1c2ccccc2Oc2ccccc21	i	i	i	-10*	i	.	.	.	.	81%*	.	TRPC4 spec 2=i;TRPC4 spec=7.9%*;HEK293 MPD ctr 2-1=28%*;HEK293 MPD ctr-1=6.7%*
COc1ccc(C2/C=C\CNCC(=O)N2Cc2ccc(F)cc2)cc1 (centres undefined)	i	i	i	i	i	.	.	.	.	.	.
COc1cc(C(=O)Nc2ccc(NC(=O)c3cccc(Cl)c3)nc2)cc(OC)c1OC	i	i	i	-5.4*	i	i	i	i	i	i	i
O=C(C1CCN(S(=O)(=O)c2c(Cl)cccc2Cl)CC1)N1CCCCCCC1	i	i	i	i	i	.	.	.	.	.	.
COc1ccccc1CNC(=O)CNC(=O)c1sc2ccccc2c1Cl	i	i	i	i	i	.	.	.	.	.	.
CC(Sc1nnnn1-c1ccccc1)C(=O)Nc1ccccc1-c1ccccc1 (centres undefined)	i	i	i	i	i	.	.	.	.	.	.
C[n+]1ccc(/C=C/c2ccc(Br)cc2)cc1	i	i	i	-5.2*	i	-78%*	i	i	36%*	i	i
CSc1nc(C(=O)N2CCCC(Nc3ccc(C)c(C)c3)C2)cs1 (centres undefined)	i	i	i	i	i	.	.	.	.	.	.
Cc1cc(Cl)ccc1Oc1ncnc2oc(-c3ccccc3)cc12	i	i	i	i	i	.	.	.	.	.	.
O=C1c2ccccc2C(=O)c2c1ccc1c(=O)n(C3CCCCC3)[nH]c21	i	i	i	-5.1*	i	-94%*	i	-20%*	i	i	i
CCOC(=O)C1(CCc2ccccc2)CCN(Cc2nccn2CC)CC1	i	i	i	i	i	.	.	.	.	.	.
Cc1cccn2c(=O)c3cc(C(=O)NCCN4CCOCC4)c(=N)n(CCc4ccccc4)c3nc12	i	i	i	-5.5*	i	i	104%*	i	52%*	i	i
c1ccc2c(c1)CCN(c1ncnc3c1[nH]c1ccccc13)C2	i	i	i	-5.7*	86*	i	i	i	63%*	i	i

High-throughput results: PubChem, Johns Hopkins Ion Channel Center
